Assay results as given in publication PMC4411251 (The Journal of General Physiology, 2015).
“Also recorded” adds a separate entry of the source.

How the values were obtained:
TRPV1-WT [1] = biological target: T1, TRPV1-WT (Rattus norvegicus, UniProt O35433); format: cell-based; details: Hill fit of dose–response, native lipids
TRPV1-R721A [2] = biological target: T2, TRPV1-R721A (Rattus norvegicus, UniProt O35433, R721A); format: cell-based; details: Hill fit of dose–response, native lipids
TRPV1-R721A [3] = biological target: T2, TRPV1-R721A; format: cell-based; details: for Hill slope nH, phosphoinositide activation of TRPV1-R721A: Hill fit of dose–response, 1 µM capsaicin
In short: (§1)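 Rat TRPV1 (WT or R721A) transiently expressed in F-11 cells and used 12–48 h post-transfection. […] Bath was 130 mM NaCl, 10 mM HEPES, 0.2 mM EDTA, pH 7.4, with steps from 0 mV to ±100 mV. Vehicle-subtracted currents were Hill-fitted per patch, normalized to Imax, and pooled (mean, SEM).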

TRPV1-WT [4] = biological target: T1, TRPV1-WT; format: cell-based; details: Hill fit of dose–response, 1 µM capsaicin
In short: as §1

TRPV1 = details: ref Collins and Gordon, 2013; cited from earlier work
[5] = R721A mutation compared with WT

T1 sequence (O35433 whole entry): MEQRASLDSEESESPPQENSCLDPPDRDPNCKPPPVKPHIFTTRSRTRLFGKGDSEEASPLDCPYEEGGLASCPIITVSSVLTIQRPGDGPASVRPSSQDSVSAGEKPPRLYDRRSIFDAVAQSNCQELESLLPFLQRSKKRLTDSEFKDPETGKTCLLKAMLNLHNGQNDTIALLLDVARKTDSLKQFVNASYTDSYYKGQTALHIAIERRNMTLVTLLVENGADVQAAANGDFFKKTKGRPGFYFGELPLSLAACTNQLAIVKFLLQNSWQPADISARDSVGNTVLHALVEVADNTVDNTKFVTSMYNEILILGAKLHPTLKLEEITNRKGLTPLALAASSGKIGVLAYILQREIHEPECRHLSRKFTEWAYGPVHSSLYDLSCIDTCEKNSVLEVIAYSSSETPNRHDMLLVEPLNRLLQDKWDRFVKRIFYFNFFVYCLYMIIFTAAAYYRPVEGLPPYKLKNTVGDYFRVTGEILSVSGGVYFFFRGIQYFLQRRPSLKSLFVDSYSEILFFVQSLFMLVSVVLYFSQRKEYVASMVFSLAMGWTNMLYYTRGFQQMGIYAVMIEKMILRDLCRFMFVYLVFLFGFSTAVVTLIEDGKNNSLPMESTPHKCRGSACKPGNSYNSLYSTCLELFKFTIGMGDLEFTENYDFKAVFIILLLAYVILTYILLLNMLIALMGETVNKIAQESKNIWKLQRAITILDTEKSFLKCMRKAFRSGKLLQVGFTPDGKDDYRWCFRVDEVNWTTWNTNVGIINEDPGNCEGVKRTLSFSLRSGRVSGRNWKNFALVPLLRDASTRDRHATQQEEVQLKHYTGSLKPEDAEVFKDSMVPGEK
T2 sequence (O35433 whole entry R721A): as the sequence (O35433 whole entry) above, with R721A counted along it

SMILES | Hill slope nH, capsaicin activation of TRPV1-WT (TRPV1-WT [1]) | Hill slope nH, capsaicin activation of TRPV1-R721A (TRPV1-R721A [2]) | Hill slope nH, phosphoinositide activation of TRPV1-R721A (TRPV1-R721A [3]) | decrease in the EC50 for activation produced by the R721A mutation (in words) (TRPV1-R721A [3]; [5]) | decrease in the EC50 value, TRPV1-R721A versus TRPV1-WT (TRPV1-R721A [3]; [5]) [fold] | Hill slope nH, phosphoinositide activation of TRPV1-WT (TRPV1-WT [4]) | K1/2 of activating effects on TRPV1 in the plasma membrane (TRPV1) [mol %] | increase in the EC50 value, TRPV1-R721A versus TRPV1-WT (TRPV1-R721A [3]; [5]) [fold]
COc1cc(CNC(=O)CCCC/C=C/C(C)C)ccc1O [capsaicin] | 1 | 1 |  |  |  |  |  | 
CCCCCCCC(=O)OC[C@H](COP(=O)(O)O[C@H]1[C@H](O)[C@@H](O)[C@H](OP(=O)(O)O)[C@@H](O)[C@H]1O)OC(=O)CCCCCCC [diC8-PI(4)P] |  |  | 2 | more than two orders of magnitude; also recorded: over two orders of magnitude | 150 | 2 |  | 
CCCCCCCC(=O)OC[C@H](COP(=O)(O)O[C@@H]1[C@H](O)[C@H](O)[C@@H](OP(=O)(O)O)[C@H](OP(=O)(O)O)[C@H]1O)OC(=O)CCCCCCC [diC8-PI(4,5)P2, phosphoinositide 4,5-bisphosphate] |  |  | 2 |  |  | 2 | ~0.03 | 1.3
